Here are results for 1 substance from paper PMC2804977 (Biochemical and biophysical research communications, 2009).

In assay [1] the target is T1, 15F3 of Fn (Rattus norvegicus, UniProt P04937).
T1 sequence (P04937 2193-2286 limits assumed): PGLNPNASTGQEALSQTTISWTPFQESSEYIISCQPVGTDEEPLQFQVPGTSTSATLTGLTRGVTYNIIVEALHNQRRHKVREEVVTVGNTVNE
Description: Intrinsic Trp fluorescence quenching titration of 15F3. The format is binding. Put shortly:
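Titration of the rat Fn 15th type III module (1 μM) with varied test peptide concentrations; intrinsic Trp emission spectra recorded after 5 min. Intensity at 350 nm was fitted to derive KD. Data were corrected for dilution and inner-filter effect.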

In assay [2] the target is T1, 15F3 of Fn. Description: Stopped-flow binding kinetics with 15F3. To be noted: 25 °C. Put shortly: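 Rat Fn 15th type III module (1 μM) in PBS was rapidly mixed with test peptide (25–400 μM, at least 25-fold excess for pseudo-first-order conditions). Trp emission above 320 nm (295 nm excitation, 320 nm cut-off filter) was recorded at 25 °C, 1000 points per trace. Averaged traces were fitted single-exponentially for kobs; kobs versus peptide concentration gave kon and koff. Three experiments were averaged.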

Turning to LIPAD, the “affinity for 15F3” value at 15F3 of Fn [1] was “moderate affinity”. For the same substance, the “binding kinetics to 15F3” value at 15F3 of Fn [2] is “slow binding kinetics”.
